Experimental data taken from paper PMC7323501 (Inorganic chemistry, 2019).
Where two headings read alike, the source gives them in different places.

What was measured:
[1] = CCA assay: copper/ascorbate redox cycling, hydroxyl radical production; details: 1 equiv (10 μM) vs copper(II) 10 μM, ascorbate 300 μM, CCA 100 μM, pH 7.4
Summary of the method: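 Cu(II)/ascorbate hydroxyl-radical model in PBS (pH 7.4) with Desferal (1 μM); CuSO4 in water. Addition order is buffer, CCA (100 μM), Desferal, test compound (0.5 equiv = 5 μM or 1 equiv = 10 μM), Cu(II) (10 μM), then ascorbate (300 μM). The read-out is 7-hydroxy-CCA fluorescence (λex 395 nm, λem 450 nm). Triplicate.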

[2] = cited from earlier work
[3] = DPPH radical scavenging assay; details: 1–1500 μM, MeOH, 30 min, n = 3
Summary of the method: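 Test compound stocks (5 mM, MeOH) were diluted and mixed 1:1 with DPPH stock (150 μM in MeOH), giving final compound 1–1500 μM. Plates were incubated 30 min in the dark at room temperature and read at 516 nm. BHT served as reference antioxidant, and DPPH plus MeOH as the control. Each concentration was run in triplicate, with results normalised to control as % DPPH quenched.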

[4] = ABTS radical reactivity
[5] = system: HT-22 cells; assay: Cytoprotection against H2O2 in HT-22 cells, WST-8 assay; format: cell-based, mouse; details: then 600 μM H2O2 4 h
Summary of the method: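 HT-22 cells were pretreated with or without test compound (0.1–100 μM) for 24 h, then exposed to 600 μM H2O2 for 4 h. Viability was read by WST-8 reduction (2 h incubation, A450). Values are mean ± SD, n = 6, and significance was tested against the H2O2-only group.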

[6] = system: Nrf2; assay: Nrf2 expression by Western blot in HT-22 cells; format: cell-based, mouse; details: HT-22, 1 μM, 24 h
[7] = system: Nrf2 pathway; details: human blood–brain barrier CMEC/D3 cells; cited from earlier work
[8] = previously shown; cited from earlier work

SMILES: CCN(CC)Cc1cccc(CN(CC)CC)n1 [2,6-bis[(diethylamino)methyl]pyridine]
- inhibition of CCA conversion to fluorescent hydroxy-CCA [1]: failed to give any indication of the prevention of copper redox cycling

SMILES: C1CNCCNCCNCCN1 [cyclen, reference compound]
- log K1^H ([2]; I = 0.15 M NaClO4): 10.66
- log K2^H ([2]; I = 0.15 M NaClO4): 9.69
- log K3^H ([2]; I = 0.15 M NaClO4): 1.41
- pI ([2]; I = 0.15 M NaClO4): > 10.66

SMILES: Cc1cc(C(C)(C)C)c(O)c(C(C)(C)C)c1 [BHT, 2,6-Di-tert-butyl-4-methylphenol, reference compound]
- DPPH^• radical scavenging response [3]: rapid decrease in the DPPH^• absorbance band

SMILES: Oc1cc2nc(c1)CNCCNCCNC2 [L2]
- DPPH^• radical scavenging response [3]: strong response
- reactivity with ABTS [4]: little to no reactivity
- cell viability after H2O2 ([5]; HT-22, 1 μM pretreatment 24 h, mean ± SD, n = 6): 70.1 ± 9.8%
- cell viability after H2O2 ([5]; HT-22, 0.1, 10 and 100 μM pretreatment 24 h): did not improve the cell viability
- expression level of Nrf2 [6]: significantly increase the expression level of Nrf2
- log K1^H ([2]; I = 0.15 M NaCl, T = 298 K): 11.56
- log K2^H ([2]; I = 0.15 M NaCl, T = 298 K): 9.05
- log K3^H ([2]; I = 0.15 M NaCl, T = 298 K): 5.45
- log K4^H ([2]; I = 0.15 M NaCl, T = 298 K): 1.68
- pI ([2]; I = 0.15 M NaCl, T = 298 K): 10.31
- Nrf2 pathway activation [7]: could activate the Nrf2 pathway

SMILES: c1cc2nc(c1)CNCCNCCNC2 [L1]
- log K1^H ([2]; I = 0.15 M NaCl, T = 298 K): 11.37
- log K2^H ([2]; I = 0.15 M NaCl, T = 298 K): 8.22
- log K3^H ([2]; I = 0.15 M NaCl, T = 298 K): 1.61
- pI ([2]; I = 0.15 M NaCl, T = 298 K): >11.37
- DPPH^• radical scavenging activity [8]: lack of radical scavenging activity
